Test results as given in ChEMBL document CHEMBL1138232, “Optimization of naphthalimide-imidazoacridone with potent antitumor activity leading to clinical candidate (HKH40A, RTA 502)” (J Med Chem, 2007).
Several values for one entry are separate records, joined by “and”; a condition that tells them apart may be missing. Equal entries are not always repeated.

Assays:
SK-MEL-28 = experiment: Antitumor activity against human SK-MEL-28 cells after 48 hrs; type: functional; conditions: SK-MEL-28, 48 h
Outline: (§1)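 Tested in the NCI 60 human tumour cell line screen, with continuous drug exposure for 48 h. Values include LC50 derived from the screen.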

SK-MEL-2 = experiment: Antitumor activity against human SK-MEL-2 cells after 48 hrs; type: functional; conditions: SK-MEL-2, 48 h; outline: as §1
UACC-62 = experiment: Antitumor activity against human UACC62 cells after 48 hrs; type: functional; conditions: UACC-62, 48 h
Outline: (§2)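 NCI 60 human tumour cell line screen; 48 h continuous drug exposure. Compounds tested as tri(methanesulfonate) salts, soluble in water and dilute buffers. Dilute solutions are light-sensitive and adsorb to glass or quartz.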

IGROV-1 = experiment: Antitumor activity against human IGROV1 cells after 48 hrs; type: functional; conditions: IGROV-1, 48 h; outline: as §1
OVCAR-3 = experiment: Antitumor activity against human OVCAR-3 cells after 48 hrs; type: functional; conditions: OVCAR-3, 48 h; outline: as §1
[1] = Growth inhibition of human Hep3B cells after 5 days by MTT assay; type: functional, Hep 3B2; conditions: 120 h
Outline: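 MTT assay after 5 day continuous exposure. GI50, TGI and LC50 calculated from the MTT data. Means ± SD of at least three independent experiments; coefficients of variation 10-20%. Compounds used as tri(methanesulfonate) salts.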

RKO = experiment: Antitumor activity against human RKO cells expressing wild type p53; type: functional; conditions: read-out: LC50 (the source's name)
Outline: (§3)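 Compounds tested as tri(methanesulfonate) salts, soluble in water and dilute buffers. Human tumour cells carrying wild-type or mutated p53 were exposed for 5 days, and viability was read by MTT assay. GI50, TGI and LC50 were calculated from the MTT data. Values are means ± SD of at least three independent experiments, with coefficients of variation of 10–20%.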

[2] = Antitumor activity against human 10.05 cells expressing mutated p53; type: functional, cell-based; outline: as §3
HCT-116 [3] = experiment: Cell cycle arrest in HCT116 cells assessed as accumulation at G2/M phase at 50 nM after 72 hrs; type: functional, Homo sapiens
Outline: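 HCT116 cells exposed to 50 nM drug for 72 h, then cell-cycle distribution analysed. Sub-G1, G1, S and G2/M fractions reported as percent of cells, with untreated control cells for comparison.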

[4] = Drug level in NCR nu/nu mouse plasma at 20 mg/kg, iv after 8 hrs; type: ADME, organism-based; design: dose 20 mg/kg, route intravenous
Outline: (§4)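 Single i.v. dose of 20 mg/kg to ncr nu/nu mice and an F344 rat. Plasma concentrations followed over time and fitted by nonlinear regression to give distribution and elimination phases, AUC and apparent volumes of distribution. Detection limit 50 nM.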

[5] = Drug level in F344 rat plasma at 20 mg/kg, iv after 4 hrs; type: ADME, organism-based; design: dose 20 mg/kg, route intravenous; outline: as §4
[6] = Apparent volume of distribution in F344 rat at 20 mg/kg, iv; type: ADME, organism-based; design: dose 20 mg/kg, route intravenous; conditions: in vivo; outline: as §4
HCT-116 [7] = experiment: Inhibition of tumor growth in HCT116 cells xenografted in nu/nu mouse; type: functional, Homo sapiens
Outline: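 HCT116 xenografts in mice; compound given i.v. on a Q3Dx4 schedule, starting when tumours reached 62 mm3. Tumour growth inhibition measured.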

K562 = experiment: Antitumor activity against human K562 cells after 48 hrs; type: functional; outline: as §1
EKVX = experiment: Antitumor activity against human EKVX cells after 48 hrs; type: functional; outline: as §1
NCI-H226 = experiment: Antitumor activity against human NCI-H226 cells after 48 hrs; type: functional; conditions: NCI-H226, 48 h; outline: as §1
NCI-H460 = experiment: Antitumor activity against human NCI-H460 cells after 48 hrs; type: functional; conditions: NCI-H460, 48 h; outline: as §1
[8] = Antitumor activity against human NCI-H322 cells after 48 hrs; type: functional; conditions: NCI-H322, 48 h; outline: as §1
NCI-H522 = experiment: Antitumor activity against human NCI-H522 cells after 48 hrs; type: functional; conditions: NCI-H522, 48 h; outline: as §1
HCC 2998 = experiment: Antitumor activity against human HCC2998 cells after 48 hrs; type: functional; conditions: HCC 2998, 48 h; outline: as §1
HCT-116 [9] = experiment: Antitumor activity against human HCT116 cells after 48 hrs; type: functional; conditions: HCT-116, 48 h; outline: as §1
KM12 = experiment: Antitumor activity against human KM12 cells after 48 hrs; type: functional; conditions: KM12, 48 h; outline: as §1
SW-620 = experiment: Antitumor activity against human SW620 cells after 48 hrs; type: functional; conditions: SW-620, 48 h; outline: as §2
SF-268 = experiment: Antitumor activity against human SF268 cells after 48 hrs; type: functional; conditions: SF-268, 48 h; outline: as §1
SF-539 = experiment: Antitumor activity against human SF539 cells after 48 hrs; type: functional; conditions: SF-539, 48 h; outline: as §1
SNB-19 = experiment: Antitumor activity against human SNB19 cells after 48 hrs; type: functional; conditions: SNB-19, 48 h; outline: as §1
OVCAR-5 = experiment: Antitumor activity against human OVCAR5 cells after 48 hrs; type: functional; conditions: OVCAR-5, 48 h; outline: as §1
786-0 = experiment: Antitumor activity against human 786-0 cells after 48 hrs; type: functional; conditions: 786-0, 48 h; outline: as §1
TK-10 = experiment: Antitumor activity against human TK10 cells after 48 hrs; type: functional; conditions: TK-10, 48 h; outline: as §2
UO-31 = experiment: Antitumor activity against human UO31 cells after 48 hrs; type: functional; conditions: UO-31, 48 h; outline: as §2
PC-3 = experiment: Antitumor activity against human PC3 cells after 48 hrs; type: functional; conditions: PC-3, 48 h; outline: as §1
NCI = experiment: Antitumor activity against human NCI/ADR-RES cells after 48 hrs; type: functional; outline: as §1
[10] = read-out: Log LC50 (the source's name) (converted)

COc1ccc2c(c1)c(=O)c1c(NCCCN3CCN(CCCN4C(=O)c5cccc6cc([N+](=O)[O-])cc(c56)C4=O)CC3)ccc3ncn2c31.CS(=O)(=O)O
GI50 (SK-MEL-28): 5.5 nM | CC50 (SK-MEL-28; [10]): > 1000 nM | TGI (SK-MEL-28; read-out: Log TGI (converted)): 933 nM | GI50 (SK-MEL-2): 27.5 nM | CC50 (SK-MEL-2; [10]): > 1000 nM | TGI (SK-MEL-2; read-out: Log TGI (converted)): > 1000 nM | GI50 (UACC-62): 3.31 nM | CC50 (UACC-62; [10]): > 1000 nM | TGI (UACC-62; read-out: Log TGI (converted)): 55 nM | GI50 (IGROV-1): 3.39 nM | CC50 (IGROV-1; [10]): > 1000 nM | TGI (IGROV-1; read-out: Log TGI (converted)): 51.3 nM | GI50 (OVCAR-3): 50.1 nM | CC50 (OVCAR-3; [10]): > 1000 nM | TGI (OVCAR-3; read-out: Log TGI (converted)): > 1000 nM | GI50 [1]: 2.5 nM | CC50 ([1]; read-out: LC50 (the source's name)): 50 nM | CC50 (RKO): 25 nM | IC50 [2]: 90 nM | Activity (HCT-116 [3]): 27.1% | concentration at 8 h [4]: 70 nM | concentration at 4 h [5]: 90 nM | Vd [6]: 138 L/kg | TGI (HCT-116 [7]): 59% | GI50 (K562; Homo sapiens, K562, 48 h): 1.74 nM | TGI (K562; read-out: Log TGI (converted)): 186 nM and > 1000 nM | GI50 (EKVX): 3.31 nM | CC50 (EKVX; [10]): > 1000 nM | TGI (EKVX; read-out: Log TGI (converted)): 58.9 nM | GI50 (NCI-H226): 1.32 nM | CC50 (NCI-H226; [10]): > 1000 nM | TGI (NCI-H226; read-out: Log TGI (converted)): 32.4 nM | GI50 (NCI-H460): 2.57 nM | CC50 (NCI-H460; [10]): > 1000 nM | TGI (NCI-H460; read-out: Log TGI (converted)): > 1000 nM | GI50 [8]: 5.89 nM | CC50 [8, 10]: > 1000 nM | TGI ([8]; read-out: Log TGI (converted)): 309 nM | GI50 (NCI-H522): 4.17 nM | CC50 (NCI-H522; [10]): > 1000 nM | TGI (NCI-H522; read-out: Log TGI (converted)): 151 nM | GI50 (HCC 2998): 11.5 nM | CC50 (HCC 2998; [10]): > 1000 nM | TGI (HCC 2998; read-out: Log TGI (converted)): > 1000 nM | GI50 (HCT-116 [9]): 0.407 nM | CC50 (HCT-116 [9]; [10]): 214 nM | TGI (HCT-116 [9]; read-out: Log TGI (converted)): 15.1 nM | GI50 (KM12): 4.37 nM | CC50 (KM12; [10]): > 1000 nM | TGI (KM12; read-out: Log TGI (converted)): 537 nM | GI50 (SW-620): 0.676 nM | CC50 (SW-620; [10]): > 1000 nM | TGI (SW-620; read-out: Log TGI (converted)): > 1000 nM | GI50 (SF-268): 10.2 nM | CC50 (SF-268; [10]): > 1000 nM | TGI (SF-268; read-out: Log TGI (converted)): > 1000 nM | GI50 (SF-539): 2.75 nM | CC50 (SF-539; [10]): > 1000 nM | TGI (SF-539; read-out: Log TGI (converted)): 25.1 nM | GI50 (SNB-19): 8.51 nM | CC50 (SNB-19; [10]): > 1000 nM | TGI (SNB-19; read-out: Log TGI (converted)): > 1000 nM | GI50 (OVCAR-5): 339 nM | CC50 (OVCAR-5; [10]): > 1000 nM | TGI (OVCAR-5; read-out: Log TGI (converted)): > 1000 nM | GI50 (786-0): 5.25 nM | CC50 (786-0; [10]): > 1000 nM | TGI (786-0; read-out: Log TGI (converted)): > 1000 nM | GI50 (TK-10): 13.5 nM | CC50 (TK-10; [10]): > 1000 nM | TGI (TK-10; read-out: Log TGI (converted)): > 1000 nM | GI50 (UO-31): 2.69 nM | CC50 (UO-31; [10]): > 1000 nM | TGI (UO-31; read-out: Log TGI (converted)): 17.8 nM | GI50 (PC-3): 3.09 nM | CC50 (PC-3; [10]): > 1000 nM | TGI (PC-3; read-out: Log TGI (converted)): 339 nM | GI50 (NCI): 24 nM | CC50 (NCI; [10]): > 1000 nM | TGI (NCI; read-out: Log TGI (converted)): > 1000 nM
